# Results published in ChEMBL document CHEMBL4330170, “Acidiphilamides A-E, Modified Peptides as Autophagy Inhibitors from an Acidophilic Actinobacterium, Streptacidiphilus rugosus” (J Nat Prod, 2019).
# Calls of active or inactive are those of the source. The rule behind the calls is not given here. Non-standard residues stand in square brackets, D forms with d. Residues, ends and D or L forms follow the SMILES beside them. *: point of attachment. Phe(ol) = N[C@H](CO)Cc1ccccc1; Isovaleryl = CC(C)CC(=O)*; Propionyl = CCC(=O)*; Butyryl = CCCC(=O)*
# Tests used:
# HeLa [1] = assay: Inhibition of autophagic flux in human HeLa cells assessed as increase in LC3-2 level at 100 to 200 uM after 4 to 12 hrs by immunoblot analysis; format: functional, cell-based
# Outline: (§1)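 HeLa cells grown in DMEM with 10% FBS, 2 mM glutamine and penicillin/streptomycin, preincubated overnight, then exposed to compound at the indicated final concentrations for 4, 8 or 12 h. Whole-cell RIPA lysates run on SDS-PAGE, transferred to PVDF, blocked in 5% nonfat milk, probed with anti-LC3, anti-SQSTM1, anti-Ub, anti-α3 or anti-β-actin, HRP secondary, ECL detection.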
# HeLa [2] = assay: Inhibition of autophagic flux in human HeLa cells assessed as increase in LC3-2 level after 4 to 12 hrs by immunoblot analysis; format: functional, cell-based; outline: as §1
# HeLa [3] = assay: Effect on p62/SQSTM1 protein expression in human HeLa cells at 100 to 200 uM after 4 to 12 hrs by immunoblot analysis; format: functional, cell-based; outline: as §1
# [4] = target: 26S proteasome (Homo sapiens) (UniProt Q99460+P49721+P20618+P28074+P28062+P28065+P28072+O00487+P25786+P25787+P25788+P25789+P28066+P60900+O14818+Q8TAA3+P40306+A5LHX3+P49720+P28070+Q99436+Q16186+P35998+P62191+P43686+P62333+P17980+P62195+Q13200+O43242+O00232+O00231+Q15008+P51665+Q9UNM6+P55036+P48556+P60896); assay: Inhibition of human 26S proteasome using suc-LLVY-AMC as substrate up to 40 mins by fluorescence assay; format: protein-complex assay
# Outline: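 Purified human 26S proteasomes incubated with compound and fluorogenic substrate suc-LLVY-AMC. Substrate hydrolysis followed as AMC fluorescence (RFU) over time.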
# HeLa [5] = assay: Effect on polyubiquitin conjugate protein expression in human HeLa cells at 100 to 200 uM after 4 to 12 hrs by immunoblot analysis; format: functional, cell-based; outline: as §1
# HeLa [6] = assay: Effect on proteasome subunit alpha-3 protein expression in human HeLa cells at 100 to 200 uM after 4 to 12 hrs by immunoblot analysis; format: functional, cell-based; outline: as §1
# HeLa [7] = assay: Inhibition of autophagic flux in human HeLa cells assessed as reduction in autolysosome formation by measuring increase in LC3-2 level at 200 uM after 8 hrs in presence of BafA1 by immunoblot analysis; format: functional, cell-based
# Outline: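 HeLa cells grown in normal DMEM to >90% confluence, washed with PBS, then cotreated for 8 h with compound (200 μM) plus bafilomycin A1 (100 nM) in DMEM, or under amino acid depletion in EBSS. Whole-cell RIPA lysates immunoblotted (SDS-PAGE, PVDF, milk block, HRP secondary, ECL); β-actin loading control.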
# HeLa [8] = assay: Inhibition of autophagic flux in human HeLa cells assessed as DQ-BSA quenching at 200 uM after 4 hrs by DAPI staining based fluorescence microscopic method; format: functional, cell-based
# Outline: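 HeLa cells on glass coverslips loaded with self-quenching BODIPY–BSA (DQ-BSA, 10 μg/mL) for 1 h, PBS-washed, then exposed to DMSO, EBSS or compound (200 μM) for 4 h. Fixed in 4% paraformaldehyde/PBS 15 min, mounted with DAPI-containing medium. Dequenched DQ-BSA puncta in autolysosomes imaged by fluorescence microscopy.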
# HeLa [9] = assay: Inhibition of autophagic flux in human HeLa cells assessed as increase in LC3-2 level at 100 to 200 uM after 4 to 12 hrs by immunoblot analysis
smiles,measurement,setting,value
CC[C@H](C)[C@H](NC(=O)[C@H](Cc1ccc(O)cc1)NC(=O)CC(C)C)C(=O)N[C@H](CO)CCSC,LC3-II increase (active/not active),HeLa [1],inactive
CCCC(=O)N[C@@H](Cc1ccccc1)C(=O)N[C@H](C(=O)N[C@H](CO)Cc1ccccc1)[C@@H](C)CC (Butyryl-Phe-Ile-[Phe(ol)]),inhibition,HeLa [2],Dose-dependent effect
same,Activity,HeLa [3],inactive
same,inhibition,[4],inactive
same,Activity,HeLa [5],inactive
same,Activity,HeLa [6],inactive
same,inhibition,HeLa [7],inactive
same,inhibition,HeLa [8],Active
same,inhibition,HeLa [9],Active
CC[C@H](C)[C@H](NC(=O)[C@H](Cc1ccccc1)NC(=O)CC(C)C)C(=O)N[C@H](CO)Cc1ccccc1 (Isovaleryl-Phe-Ile-[Phe(ol)]),LC3-II increase (active/not active),HeLa [1],inactive
CC(C)CC(=O)N[C@@H](Cc1ccccc1)C(=O)N[C@H](C(=O)N[C@H](CO)Cc1ccccc1)C(C)C (Isovaleryl-Phe-Val-[Phe(ol)]),inhibition,HeLa [2],Dose-dependent effect
same,Activity,HeLa [3],inactive
same,inhibition,[4],inactive
same,Activity,HeLa [5],inactive
same,Activity,HeLa [6],inactive
same,inhibition,HeLa [7],inactive
same,inhibition,HeLa [8],Active
same,inhibition,HeLa [9],Active
CC[C@H](C)[C@H](NC(=O)[C@H](Cc1ccc(O)cc1)NC(=O)CC(C)C)C(=O)N[C@H](CO)Cc1ccccc1 (Isovaleryl-Tyr-Ile-[Phe(ol)]),LC3-II increase (active/not active),HeLa [1],inactive
CC(C)CC(=O)N[C@@H](Cc1ccc(O)cc1)C(=O)N[C@H](C(=O)N[C@H](CO)Cc1ccccc1)C(C)C (Isovaleryl-Tyr-Val-[Phe(ol)]),LC3-II increase (active/not active),HeLa [1],inactive
CCC(=O)N[C@@H](Cc1ccc(O)cc1)C(=O)N[C@H](C(=O)N[C@H](CO)Cc1ccccc1)[C@@H](C)CC (Propionyl-Tyr-Ile-[Phe(ol)]),LC3-II increase (active/not active),HeLa [1],inactive
